Measured values taken from paper PMC4002067 (Journal of Medicinal Chemistry, 2014).

Assays:
[1] = molecular target: T1, SIRT1 (Homo sapiens, UniProt Q96EB6); experiment: SIRT-Glo enzyme inhibition assay, SIRT1; assay type: biochemical; settings: for selectivity for SIRT1 (over SIRT2): from IC50 values
T1 sequence (Q96EB6 1-747): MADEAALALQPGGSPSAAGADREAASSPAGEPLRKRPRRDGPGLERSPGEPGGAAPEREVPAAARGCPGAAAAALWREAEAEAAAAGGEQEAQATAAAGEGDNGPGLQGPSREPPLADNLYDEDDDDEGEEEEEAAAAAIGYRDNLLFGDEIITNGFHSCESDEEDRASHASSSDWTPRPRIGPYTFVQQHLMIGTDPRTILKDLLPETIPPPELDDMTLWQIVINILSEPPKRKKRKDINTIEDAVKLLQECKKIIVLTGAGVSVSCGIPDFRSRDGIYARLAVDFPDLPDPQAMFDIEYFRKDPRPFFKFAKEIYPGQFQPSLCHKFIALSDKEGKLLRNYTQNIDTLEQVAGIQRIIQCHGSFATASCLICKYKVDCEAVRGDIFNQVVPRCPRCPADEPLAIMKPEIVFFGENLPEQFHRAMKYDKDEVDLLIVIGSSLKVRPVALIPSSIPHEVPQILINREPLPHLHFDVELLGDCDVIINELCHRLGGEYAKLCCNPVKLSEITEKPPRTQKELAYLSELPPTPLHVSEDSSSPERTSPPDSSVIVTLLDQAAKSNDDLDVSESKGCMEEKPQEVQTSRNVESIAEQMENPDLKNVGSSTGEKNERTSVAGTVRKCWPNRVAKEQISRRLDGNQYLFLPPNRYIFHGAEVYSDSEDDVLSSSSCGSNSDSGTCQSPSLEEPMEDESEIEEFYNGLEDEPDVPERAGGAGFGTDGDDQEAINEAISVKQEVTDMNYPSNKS

[2] = molecular target: T2, SIRT2 (Homo sapiens, UniProt Q8IXJ6); experiment: SIRT-Glo enzyme inhibition assay, SIRT2; assay type: biochemical; settings: 50 μM compound
T2 sequence (Q8IXJ6 1-389): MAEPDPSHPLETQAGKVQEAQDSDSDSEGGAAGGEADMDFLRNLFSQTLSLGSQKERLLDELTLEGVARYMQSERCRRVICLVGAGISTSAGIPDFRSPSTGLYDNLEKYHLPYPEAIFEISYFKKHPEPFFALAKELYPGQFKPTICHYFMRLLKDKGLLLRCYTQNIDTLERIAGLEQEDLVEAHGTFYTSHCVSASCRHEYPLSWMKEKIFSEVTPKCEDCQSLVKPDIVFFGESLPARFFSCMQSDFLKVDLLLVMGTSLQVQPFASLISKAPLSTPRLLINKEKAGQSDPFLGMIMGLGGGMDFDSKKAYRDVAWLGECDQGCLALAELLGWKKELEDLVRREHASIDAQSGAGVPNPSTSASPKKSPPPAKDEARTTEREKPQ

[3] = molecular target: T3, SIRT3 (Homo sapiens, UniProt Q9NTG7); experiment: SIRT-Glo enzyme inhibition assay, SIRT3; assay type: biochemical; settings: 50 μM compound
T3 sequence (Q9NTG7 1-399): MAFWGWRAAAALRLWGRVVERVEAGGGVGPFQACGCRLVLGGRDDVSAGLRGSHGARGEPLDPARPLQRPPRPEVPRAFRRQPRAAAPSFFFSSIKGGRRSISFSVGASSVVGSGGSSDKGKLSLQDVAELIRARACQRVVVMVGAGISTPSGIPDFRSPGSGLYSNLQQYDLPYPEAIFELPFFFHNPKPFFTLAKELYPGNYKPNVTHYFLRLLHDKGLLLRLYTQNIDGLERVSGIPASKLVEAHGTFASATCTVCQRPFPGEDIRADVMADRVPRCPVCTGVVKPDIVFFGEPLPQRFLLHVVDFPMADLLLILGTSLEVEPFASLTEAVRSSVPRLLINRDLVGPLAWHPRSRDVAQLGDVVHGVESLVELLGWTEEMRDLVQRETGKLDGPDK

[4] = drawback stated in the introduction; cited from earlier work
[5] = molecular target: T1, SIRT1; experiment: Saturation transfer difference; assay type: binding; settings: 1.5 μM SIRT1, 200 μM compound, naphthalene numbering
[6] = test system: lymphoma and epithelial cancer cell lines; experiment: Cytotoxicity across lymphoma and epithelial cancer cell lines; assay type: cell-based; settings: 72 h, read-out: cytotoxicity IC50 range
In short: (§1)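 Cells grown under standard conditions and treated in 96-well format with test compound in DMSO (final DMSO 0.25%) or DMSO control for 72 h. Viability was read as luminescence with CellTiterGlo. Assays were run in triplicate, and values are averages of two independent experiments.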

[7] = Cytotoxicity in nontransformed B-cell lines; assay type: cell-based; settings: human, nontransformed EBV-immortalized B-cell lines B1 and B2
In short: as §1

[8] = test system: SIRT2-mediated deacetylation of α-tubulin in NCI-H460 cells; experiment: α-tubulin acetylation by Western blot; assay type: cell-based, human; settings: 4 h treatment

4-[(2-Chloro-6-hydroxy-4-methylquinolin-5-yl)methyl]-5-(4-methylphenyl)-2,3-dihydro-1H-pyrazol-3-one [compound 22]
SIRT1 (% inh) ([1]; 50 μM compound): 27%
SIRT2 (% inh) [2]: 24%
SIRT3 (% inh) [3]: 32%

O=c1[nH]c(=S)[nH]c(-c2ccccc2)c1Cc1c(O)ccc2ccccc12 [compound 1, 5-[(2-hydroxy-1-naphthyl)methyl]-6-phenyl-2-thioxo-2,3-dihydro-4(1H)-pyrimidinone]
solubility [4]: poor solubility

Cc1ccc(-c2[nH][nH]c(=O)c2Cc2c(O)ccc3cc(Br)ccc23)cc1 [compound 14, 4-[(6-Bromo-2-hydroxynaphthalen-1-yl)methyl]-5-(4-methylphenyl)-2,3-dihydro-1H-pyrazol-3-one]
selectivity for SIRT1 (over SIRT2) [1]: greater than 5 fold

Cc1ccc(-c2[nH][nH]c(=O)c2Cc2c(O)ccc3nc(Cl)ccc23)cc1 [compound 20, 4-[(2-Chloro-6-hydroxyquinolin-5-yl)methyl]-5-(4-methylphenyl)-2,3-dihydro-1H-pyrazol-3-one]
relative STD signal intensity, C-7 proton [5]: 100%

CC(C)c1ccc(-c2[nH][nH]c(=O)c2Cc2c(O)ccc3nc(Cl)ccc23)cc1 [compound 23, 4-[(2-Chloro-6-hydroxyquinolin-5-yl)methyl]-5-[4-(propan-2-yl)phenyl]-2,3-dihydro-1H-pyrazol-3-one]
selectivity for SIRT1 (over SIRT2) [1]: > 3 fold

Cc1ccc(-c2[nH]oc(=O)c2Cc2c(O)ccc3cc(Br)ccc23)cc1 [compound 24, 4-[(6-Bromo-2-hydroxynaphthalen-1-yl)methyl]-3-(4-methylphenyl)-2,5-dihydro-1,2-oxazol-5-one]
selectivity for SIRT1 (over SIRT2) [1]: 7.8 fold
IC50 [6]: 3 to 7 µM
IC50 at 72 h [7]: 22 to 28 µM
α-tubulin acetylation [8]: rapid and robust dose-dependent increase in α-tubulin acetylation
